pIC50, pKd: −log10 of the molar value. Values joined by “and” are separate entries in the source; they are usually repeats but may differ in a detail not shown here. Identical values can stand only once. Blank lines part the entries; values can stand above or below the molecule they belong to.
Legend:
Cavia porcellus [1] = species on record: Cavia porcellus; test: Duration of action of compound for inhibition of arachidonic acid-induced response in guinea pigs; format: functional
Thromboxane A2 receptor [2] = biological target: T1, Thromboxane A2 receptor (Homo sapiens, UniProt P21731); test: Inhibition of specific binding of HSQ(5,6-di-3H-SQ 29,548) in washed platelets; parameters: species or system Cavia porcellus
T1 sequence (P21731 whole entry): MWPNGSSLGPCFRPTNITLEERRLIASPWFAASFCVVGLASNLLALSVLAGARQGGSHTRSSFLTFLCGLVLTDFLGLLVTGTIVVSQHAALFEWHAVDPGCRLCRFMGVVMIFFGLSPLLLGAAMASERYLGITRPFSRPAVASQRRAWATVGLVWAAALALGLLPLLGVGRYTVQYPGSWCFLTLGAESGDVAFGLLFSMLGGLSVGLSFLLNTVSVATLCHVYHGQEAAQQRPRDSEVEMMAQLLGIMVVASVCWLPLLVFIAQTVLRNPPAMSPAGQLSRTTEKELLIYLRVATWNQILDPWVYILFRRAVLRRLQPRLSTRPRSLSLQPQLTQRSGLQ

Homo sapiens [3] = species on record: Homo sapiens; test: Percentage stimulation on the synthesis of PGE-2 at a dose of 1000 uM; format: functional
Outline: (§1)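 Arachidonic acid metabolism was measured in a lysed platelet preparation. Thromboxane synthesis (as TxB2) and PGE2 production were determined at each listed test concentration.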

Cavia porcellus [4] = test: Change in mean arterial blood pressure(MABP) in guinea pigs by 1 mg/kg of intravenously administered compound; format: functional, Artery; conditions: route intravenous
Outline: (§2)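 Anesthetized guinea pigs were challenged with arachidonic acid, and lung mechanics (lung resistance, dynamic compliance) and mean arterial blood pressure were recorded. Compounds were given as a 1.0 mg/kg rapid iv infusion, with n = 5 versus vehicle. Inhibition above 100% denotes reversal of the blood-pressure response.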

Homo sapiens [5] = species on record: Homo sapiens; test: Percentage stimulation on the synthesis of PGE-2 at a dose of 100 uM; format: functional; outline: as §1
Homo sapiens [6] = species on record: Homo sapiens; test: Percentage stimulation on the synthesis of PGE-2 at a dose of 33 uM; format: functional; outline: as §1
Homo sapiens [7] = species on record: Homo sapiens; test: (§3) Percent inhibition on the synthesis of thromboxane B2 at a dose of 100 uM; format: functional; outline: as §1
Cavia porcellus [8] = test: Inhibition of arachidonic acid-induced response in guinea pigs by 1 mg/kg of intravenously administered compound; format: functional; parameters: scale not given: the % may be the effect or the level left; conditions: route intravenous; outline: as §2
Rattus norvegicus [9] = species on record: Rattus norvegicus; test: maximal contraction of rat stomach strip by 3 x 10e -7M serotonin; format: functional
Homo sapiens [10] = species on record: Homo sapiens; test: In vitro evaluation for arachidonic acid induced platelet aggregation of human platelet-rich plasma; format: functional; conditions: read-out: I50
Outline: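 Human platelet-rich plasma was aggregated with arachidonic acid (800 μM). An ADP (20 μM)-induced aggregation run served as a counter-screen.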

Homo sapiens [11] = species on record: Homo sapiens; test: Percentage stimulation on the synthesis of PGE-2 at a dose of 333 uM; format: functional; outline: as §1
Cavia porcellus [12] = species on record: Cavia porcellus; test: In vitro evaluation for antagonist activity against the contraction-induced by histamine (1 ug/mL); format: functional; conditions: read-out: I50
Outline: (§4)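 Guinea pig trachea spirals were contracted by either 9,11-azo-PGH2 (a stable PGH2/TxA2 mimetic) or histamine, and compounds were tested for blockade of these contractions.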

Homo sapiens [13] = species on record: Homo sapiens; test: (§5) Percentage stimulation on the synthesis of PGE-2 at a dose of 10 uM; format: functional; outline: as §1
Cavia porcellus [14] = species on record: Cavia porcellus; test: In vitro evaluation for antagonist activity against the contraction-induced by 9,11-azo-PGH2 (0.1 ug/mL); format: functional; conditions: read-out: I50; outline: as §4
Homo sapiens [15] = species on record: Homo sapiens; test: (§6) Percent inhibition on the synthesis of thromboxane B2 at a dose of 1000 uM; format: functional; outline: as §1
Homo sapiens [16] = species on record: Homo sapiens; test: Percent inhibition on the synthesis of thromboxane B2 at a dose of 333 uM; format: functional; outline: as §1
Rattus norvegicus [17] = species on record: Rattus norvegicus; test: Concentration required to elicit 50% of the maximal contraction of rat stomach strip; format: functional
Outline: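 Rat stomach strip contraction was measured as the concentration giving 50% of the maximal contraction produced by 3×10^-7 M serotonin.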

Cavia porcellus [18] = test: Change in mean arterial blood pressure in guinea pigs by 1 mg/kg of intravenously administered compound; format: functional, Artery; conditions: route intravenous; outline: as §2
Cavia porcellus [19] = species on record: Cavia porcellus; test: Duration of action of compound for Inhibition of arachidonic acid-induced response in guinea pigs; format: functional
Homo sapiens [20] = species on record: Homo sapiens; test: Percentage stimulation on the synthesis of PGE-2 was at a dose of 31 uM; format: functional; outline: as §1
Homo sapiens [21] = species on record: Homo sapiens; test: (§7) Percentage stimulation on the synthesis of PGE-2 was at a dose of 100 uM; format: functional; outline: as §1
Homo sapiens [22] = species on record: Homo sapiens; test: Percent inhibition on the synthesis of thromboxane B2 at a dose of 3.1 uM; format: functional; outline: as §1
Homo sapiens [23] = species on record: Homo sapiens; test: Percentage stimulation on the synthesis of PGE-2 was at a dose of 3.1 uM; format: functional; outline: as §1
Homo sapiens [24] = species on record: Homo sapiens; test: Percent inhibition on the synthesis of thromboxane B2 at a dose of 1.0 uM; format: functional; outline: as §1
Homo sapiens [25] = species on record: Homo sapiens; test: (§8) Percent inhibition on the synthesis of thromboxane B2 at a dose of 10 uM; format: functional; outline: as §1
Thromboxane A2 receptor [26] = biological target: T1, Thromboxane A2 receptor; test: Compound was evaluated for inhibition of specific binding of HSQ (5,6-di-3H-SQ 29,548) in washed platelets; parameters: species or system Cavia porcellus
Homo sapiens [27] = species on record: Homo sapiens; test: Percentage stimulation on the synthesis of PGE-2 at a dose of 1.0 uM; format: functional; outline: as §1
Homo sapiens [28] = species on record: Homo sapiens; test: Percentage stimulation on the synthesis of PGE-2 was at a dose of 10 uM; format: functional; outline: as §1
Homo sapiens [29] = species on record: Homo sapiens; test: Percent inhibition on the synthesis of thromboxane B2 at a dose of 31 uM.; format: functional; outline: as §1
Cavia porcellus [30] = test: Change in mean arterial blood pressure(MABP) in guinea pigs by 1 mg/kg of intravenously administered compound; activity MABP; format: functional, Artery; conditions: route intravenous; outline: as §2
Homo sapiens [31] = species on record: Homo sapiens; test: (§9) Percentage stimulation on the synthesis of PGE-2 was at a dose of 1000 uM; format: functional; outline: as §1
Homo sapiens [32] = species on record: Homo sapiens; test: Percentage stimulation on the synthesis of PGE-2 was at a dose of 33 uM; format: functional; outline: as §1
Homo sapiens [33] = species on record: Homo sapiens; test: Percentage stimulation on the synthesis of PGE-2 was at a dose of 333 uM; format: functional; outline: as §1
[34] = biological target: Thromboxane A2 receptor (Homo sapiens) (UniProt P21731); test: Compound was evaluated for inhibition of specific binding of HSQ (5,6-di-3H-SQ 29,548) in washed platelets
Homo sapiens [35] = species on record: Homo sapiens; test: as §6; format: functional; outline: as §1; remark: listed apart in the source
Homo sapiens [36] = species on record: Homo sapiens; test: as §7; format: functional; outline: as §1; remark: listed apart in the source
Homo sapiens [37] = species on record: Homo sapiens; test: as §5; format: functional; outline: as §1; remark: listed apart in the source
Homo sapiens [38] = species on record: Homo sapiens; test: as §9; format: functional; outline: as §1; remark: listed apart in the source
Homo sapiens [39] = species on record: Homo sapiens; test: as §8; format: functional; outline: as §1; remark: listed apart in the source
Homo sapiens [40] = species on record: Homo sapiens; test: as §3; format: functional; outline: as §1; remark: listed apart in the source

pKd (Thromboxane A2 receptor [2]): 7.12 | pIC50 (Homo sapiens [10]): 6.30 | pIC50 (Cavia porcellus [12]): < 4.00 | pIC50 (Cavia porcellus [14]): 5.42
SMILES: C=CCSCC1C2CCC(O2)C1C/C=C\CCCC(=O)O (stereo not drawn)
Duration (Cavia porcellus [1]): >60 min | Stimulation (Homo sapiens [3]): 1820% | Agonist activity (Cavia porcellus [4]; 1 mg/kg): 115% and 165% | Stimulation (Homo sapiens [5]): 860% | Stimulation (Homo sapiens [6]): 380% | Inhibition (Homo sapiens [7]): 22.1% | Activity (Cavia porcellus [8]): 273% and 98% | Contraction (Rattus norvegicus [9]): 26% | Stimulation (Homo sapiens [11]): 1650% | Stimulation (Homo sapiens [13]): 220% | Inhibition (Homo sapiens [15]): 61.5% | Inhibition (Homo sapiens [16]): 51.8%

SMILES: CCCCCCSC[C@H]1C2CC[C@@H](O2)[C@H]1C/C=C\CCCC(=O)O (single isomer, unassigned; (+))
Contraction (Rattus norvegicus [9]): 6%

SMILES: O=C(O)CCCC=CCC1C2CCC(O2)C1CSC/C=C/c1ccccc1 (stereo not drawn)
A50 (Rattus norvegicus [17]): 0.7 µM

SMILES: O=C(O)CCC/C=C\CC1C2CCC(O2)C1CSCCc1ccccc1 (stereo not drawn)
A50 (Rattus norvegicus [17]): 23 µM

pIC50 (Cavia porcellus [12]): < 4.00 | pIC50 (Cavia porcellus [14]): 5.80
SMILES: CCC/C=C\CSCC1C2CCC(O2)C1C/C=C\CCCC(=O)O (stereo not drawn)
Activity MABP (Cavia porcellus [18]): 98% and 194% | A50 (Rattus norvegicus [17]): 4.3 µM | Duration (Cavia porcellus [19]): <60 min

pIC50 (Homo sapiens [10]): 6.00 | pIC50 (Cavia porcellus [12]): < 4.00 | pKd (Thromboxane A2 receptor [26]): 8.80 | pIC50 (Cavia porcellus [14]): 6.30
SMILES: CCCCCCSC[C@H]1C2CC[C@@H](O2)[C@H]1C/C=C\CCCC(=O)O (single isomer, unassigned; (-))
Activity MABP (Cavia porcellus [18]): 107% and 153% | Stimulation (Homo sapiens [20]): 404% | Stimulation (Homo sapiens [21]): 556% | Inhibition (Homo sapiens [7]): 69% | Inhibition (Homo sapiens [22]): 3% | A50 (Rattus norvegicus [17]): 25 µM | Stimulation (Homo sapiens [23]): 137% | Inhibition (Homo sapiens [24]): 7% | Inhibition (Homo sapiens [25]): 17% | Duration (Cavia porcellus [19]): <60 min | Stimulation (Homo sapiens [27]): 174% | Stimulation (Homo sapiens [28]): 230% | Inhibition (Homo sapiens [29]): 29%

pKd (Thromboxane A2 receptor [2]): 7.01 | pIC50 (Homo sapiens [10]): 6.15
SMILES: CCCSCC1C2CCC(O2)C1C/C=C\CCCC(=O)O (stereo not drawn)
Agonist activity (Cavia porcellus [4]): 50% | Activity (Cavia porcellus [8]): 131% and 97% | Activity (Cavia porcellus [30]): 50%

pIC50 (Homo sapiens [10]): 6.70 | pIC50 (Cavia porcellus [12]): < 4.00 | pKd (Thromboxane A2 receptor [26]): 9.40 | pIC50 (Cavia porcellus [14]): 6.42
SMILES: CC/C=C\CCSCC1C2CCC(O2)C1C/C=C\CCCC(=O)O (stereo not drawn)
Stimulation (Homo sapiens [31]): 1920% | Stimulation (Homo sapiens [21]): 900% | Inhibition (Homo sapiens [7]): 24.4% | Activity (Cavia porcellus [8]): 245% and 97% | A50 (Rattus norvegicus [17]): 0.2 µM | Stimulation (Homo sapiens [32]): 420% | Stimulation (Homo sapiens [33]): 1340% | Duration (Cavia porcellus [19]): >60 min | Stimulation (Homo sapiens [13]): 210% | Inhibition (Homo sapiens [15]): 91.2% | Inhibition (Homo sapiens [16]): 56.9%

SMILES: CCCCCCSC[C@H]1C2CCC(O2)[C@H]1C/C=C\CCCC(=O)O (stereo partly drawn)
A50 (Rattus norvegicus [17]): 39 µM

pKd (Thromboxane A2 receptor [2]): 7.31 | pIC50 (Homo sapiens [10]): 6.70
SMILES: C=CCCSCC1C2CCC(O2)C1C/C=C\CCCC(=O)O (stereo not drawn)
A50 (Rattus norvegicus [17]): 32 µM

pIC50 (Cavia porcellus [12]): < 4.00 | pIC50 (Cavia porcellus [14]): 6.40
SMILES: CCC/C=C/CSCC1C2CCC(O2)C1CC=CCCCC(=O)O (stereo not drawn)
Activity MABP (Cavia porcellus [18]): 76% and 192% | pKd [34]: 8.51 | A50 (Rattus norvegicus [17]): 26 µM | Duration (Cavia porcellus [19]): <60 min

SMILES: CCCCCSCCC1C2CCC(O2)C1C/C=C\CCCC(=O)O (stereo not drawn)
inhibition (Homo sapiens [35]): 90% | Stimulation (Homo sapiens [36]): -45% | Stimulation (Homo sapiens [37]): 13% | Stimulation (Homo sapiens [38]): -75% | inhibition (Homo sapiens [39]): 33% | inhibition (Homo sapiens [40]): 80%

SMILES: CCSCC1C2CCC(O2)C1C/C=C\CCCC(=O)O (stereo not drawn)
Contraction (Rattus norvegicus [9]): 13%
